Reference: publication PMC10915268 (Parasites, Hosts and Diseases, 2024)

Legend:
[1] = test system: P. falciparum 3D7 (CQ-sensitive strain); assay: In vitro antimalarial activity, P. falciparum 3D7; format: cell-based, Plasmodium falciparum; conditions: for 3D7 Relative SI: selective index (CC50/IC50), relative to SKM13-2HCl = 1
[2] = test system: P. falciparum K1 (CQ-resistant strain); assay: In vitro antimalarial activity, P. falciparum K1; format: cell-based, Plasmodium falciparum; conditions: for K1 Relative SI: selective index (CC50/IC50), relative to SKM13-2HCl = 1
P. berghei NK65 = assay: 4-day suppressive test in P. berghei NK65-infected ICR mice; format: in vivo, Plasmodium berghei (ICR mice)
Summary of the method: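 6-week-old ICR-1 mice were inoculated on day 0 with 107 blood-stage P. berghei NK65. The test compound was given i.v. at 10, 20 or 30 mg/kg once daily for 4 days. Body weight, survival and blood parasites were recorded daily for 2 weeks. At 8 dpi mice were euthanized and livers and spleens harvested.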

Vero cells = assay: Cytotoxicity test using the MTT assay; format: cell-based; conditions: read-out: Vero CC50, 2-day compound exposure
Summary of the method: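 Vero cells were seeded at 104 per well in DMEM with 10% FBS. 12 h later, serial concentrations of test compound were added for 2 days at 37°C, 5% CO2. MTT was then added for 2 h and absorbance read at 490 nm. CC50 was derived from percentage growth inhibition. Run in triplicate, mean±SD.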

[3] = In vivo PK assessment in mice; design: species or system ICR mice; conditions: oral, 5 mg/kg single dose
Summary of the method: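 Healthy female 7-week-old ICR mice (about 30 g), kept under specific pathogen-free conditions, three per group. Each got a single oral dose of test compound at 5 mg/kg. Blood was drawn at various times and plasma stored at −80°C. Levels were measured by LC–MS/MS with calibration and QC standards. Kinetic parameters came from regression of plasma concentration versus time.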

[4] = Solubility in deionized water; format: physicochemical; conditions: saturated aqueous solution, HPLC UV 342 nm
Summary of the method: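 Saturated solutions of the test compound salt were made in deionized water and measured by UHPLC with UV detection at 342 nm. 1% TFA in water was added to the solvent to keep the salt form. Standards at 5 concentrations gave a linear regression, from which solubility was calculated.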

[5] = Turbidity of 1 mM drug in cell culture media; format: physicochemical; conditions: 1 mM dissolved in cell culture media (DMEM)
[6] = 10 mg/kg i.v. once daily for 4 days
[7] = 20 mg/kg, organs collected 8 dpi

SMILES | 3D7 Relative SI [1] | K1 Relative SI [2] | parasitemia (P. berghei NK65; [6]) | CC50 (Vero cells) | IC50 ([1]; read-out: 3D7 IC50, P. falciparum 3D7, synchronized parasites) | IC50 ([2]; read-out: K1 IC50, P. falciparum K1, synchronized parasites) | body weight (P. berghei NK65; 10 mg/kg i.v. once daily for 4 days, infected mice) | parasitemia (P. berghei NK65; 20 mg/kg i.v. once daily for 4 days) | liver pigmentation (P. berghei NK65; [7]) | spleen size (P. berghei NK65; [7]) | parasitemia (P. berghei NK65; 30 mg/kg i.v. once daily for 4 days) | curative effect (survival) (P. berghei NK65; 30 mg/kg once daily, 6 dpi) | Tmax_h, time to peak concentration [3] | elimination half-life (t1/2) ([3]; comparison of both drugs) | Cmax/AUC higher than that of SAM13-2HCl ([3]; versus SAM13-2HCl) | solubility in deionized water [4] | turbidity [5]
CCN(CC)CCCC(C)Nc1ccnc2cc(Cl)ccc12 (centres unmarked) [CQ, Chloroquine] | 6.0 | 3.5 | significantly reduced parasite density |  |  |  |  |  |  |  |  |  |  |  |  |  | 
CN(C)CCNC(=O)/C=C/[C@H](Cc1ccccc1)Nc1ccnc2cc(Cl)ccc12 [SKM13-2HCl] | 1.0 | 1 | increased parasitemia | 55.2 ± 1.1 µM | 0.0531 ± 0.01 µM | 0.366 ± 0.0198 µM | not observed | effectively suppressed parasitemia | decreased liver pigmentation | same size as those of the normal or CQ-treated groups | effectively suppressed parasitemia | complete curative effect | 15 min | similar | 2 fold | 850.8 mg/mL | transparent
